Data on 2 compounds can be found in ChEMBL document CHEMBL1938298, “Synthesis and characterization of [¹²⁵I]2-iodo N-[(S)-{(S)-1-methylpiperidin-2-yl}(phenyl)methyl]3-trifluoromethyl-benzamide as novel imaging probe for glycine transporter 1” (Bioorg Med Chem, 2011).

The structures appear in SMILES notation.

Experiment [1] addresses T1, Sodium- and chloride-dependent glycine transporter 1 (Homo sapiens, UniProt P48067).
T1 sequence (P48067 whole entry): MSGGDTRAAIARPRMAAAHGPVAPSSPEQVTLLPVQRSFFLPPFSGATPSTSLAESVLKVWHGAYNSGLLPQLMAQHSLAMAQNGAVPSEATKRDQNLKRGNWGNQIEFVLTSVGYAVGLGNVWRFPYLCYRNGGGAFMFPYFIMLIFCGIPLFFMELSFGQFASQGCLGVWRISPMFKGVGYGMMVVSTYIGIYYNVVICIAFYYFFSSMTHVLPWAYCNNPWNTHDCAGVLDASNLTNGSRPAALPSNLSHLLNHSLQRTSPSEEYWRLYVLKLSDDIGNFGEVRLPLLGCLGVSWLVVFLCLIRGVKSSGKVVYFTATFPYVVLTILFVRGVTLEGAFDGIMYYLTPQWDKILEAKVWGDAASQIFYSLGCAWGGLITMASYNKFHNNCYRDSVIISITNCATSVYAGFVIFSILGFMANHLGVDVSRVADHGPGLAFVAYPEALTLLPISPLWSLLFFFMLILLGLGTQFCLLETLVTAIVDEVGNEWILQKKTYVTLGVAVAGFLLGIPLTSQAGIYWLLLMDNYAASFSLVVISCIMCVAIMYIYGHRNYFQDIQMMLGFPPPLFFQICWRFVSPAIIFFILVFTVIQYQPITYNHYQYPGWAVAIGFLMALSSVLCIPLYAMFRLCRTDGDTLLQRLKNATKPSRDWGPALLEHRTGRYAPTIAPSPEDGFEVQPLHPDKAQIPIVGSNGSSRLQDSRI
Nature of the experiment: Inhibition of human GlyT1 expressed in CHO cells assessed as inhibition of [3H]glycine uptake preincubated for 1 mins measured after 2 hrs by liquid scintillation counting. Format: cell-based.

In experiment [2] the target is T1, Sodium- and chloride-dependent glycine transporter 1. As to the kind of experiment: Inhibition of GlyT1 in human JAR cells assessed as inhibition of [3H]glycine uptake preincubated for 1 mins measured after 2 hrs by liquid scintillation counting. Format: cell-based. The gist of the method:
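[3H]glycine (final 10 µM) was added for 2 h at room temperature; nonspecific uptake was defined with 10 mM glycine. Cells were lysed in NaOH and counted by liquid scintillation. IC50 values are from at least three measurements, mean ± SEM.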

As usually defined, the IC50 is the point on the concentration scale where inhibition reaches its midpoint. As for `O=C(N[C@@H](c1ccccc1)[C@@H]1CCCCN1)c1cccc(C(F)(F)F)c1Cl`, the IC50 in experiment [1] stood at 314 nM; in experiment [2], 80.1 nM.

As for `O=C(N[C@@H](c1ccccc1)[C@@H]1CCCCN1)c1cccc(C(F)(F)F)c1I`, the IC50 in experiment [2] amounted to 43 nM.
